ChEMBL document CHEMBL2034977, “Discovery of CX-6258. A Potent, Selective, and Orally Efficacious pan-Pim Kinases Inhibitor” (ACS Med Chem Lett, 2012)

What was measured:
Format in all cases: ADME, organism-based
[1] = Half life in iv dosed mouse; details: in vivo
Procedure, shortened: (§1)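 Mouse pharmacokinetics after IV and oral dosing. Vehicle D5W. Clearance, volume of distribution, half-life, AUC over 0−24 h and oral bioavailability were derived. Each value is the average of four animals.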

[2] = AUC (0 to 24 hrs) in po dosed mouse; parameters: time < 24 hr, route oral; details: plasma; procedure, shortened: as §1
[3] = Volume of distribution in iv dosed mouse; details: in vivo; procedure, shortened: as §1
[4] = Oral bioavailability in mouse; details: in vivo; procedure, shortened: as §1
[5] = species: Mus musculus; assay: Drug metabolism in mouse assessed as formation of 3-((5-(3-(1,4-diazepane-1-carbonyl)phenyl)furan-2-yl)methylene)-5-chloroindolin-2-one; details: in vivo
[6] = Clearance in iv dosed mouse; details: in vivo; procedure, shortened: as §1

CN1CCCN(C(=O)c2cccc(-c3ccc(/C=C4/C(=O)Nc5ccc(Cl)cc54)o3)c2)CC1
half-life [1]: 27 h
AUC(0-t) at 24 h [2]: 1020 ng·h/mL
Vd [3]: 85 L/kg
bioavailability [4]: 23%
Drug metabolism [5]: Active
clearance [6]: 35 mL/min/kg
